Test results from paper PMC7106486 (Science translational medicine, 2019).

Columns and labels:
[1] = system: S. aureus USA300 LAC agr type I P3-YFP; experiment: S. aureus agr activity, P3-YFP reporter, in vitro; assay type: cell-based; conditions: synthetic peptide, overnight culture
[2] = system: murine back skin treated with S. aureus; experiment: Transepidermal water loss; assay type: in vivo, mouse C57BL/6; conditions: synthetic autoinducing peptide 10 μg with S. aureus 1 × 10^7 CFU, 48 hours
Summary of the method: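 Back skin of 8-week male C57BL/6 mice depilated (shave plus Nair 2 min), allowed 48 h barrier recovery. S. aureus USA300 LAC agr type I (1 × 10^7 CFU, 100 μl 3% TSB) plus synthetic autoinducing peptide (10 μg, DMSO) applied on 2-cm2 gauze under Tegaderm for 48 h. Transepidermal water loss measured by Tewameter on treated skin; n = 5.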

[3] = system: Klk6 and cytokine (Il6, Il17a, Il17f) mRNA in murine skin; experiment: Klk6 and cytokine mRNA expression on murine skin; assay type: in vivo, mouse C57BL/6; conditions: synthetic autoinducing peptide 10 μg with S. aureus 1 × 10^7 CFU, 48 hours
Summary of the method: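 Male C57BL/6 mice, 8 weeks old, shaved and Nair-depilated (2 min), then rested 48 h. S. aureus USA300 LAC (agr type I, from 18 h cultures in 3% TSB at 37°C), 1 × 10^7 CFU in 3% TSB (100 μl), applied with synthetic autoinducing peptide (10 μg, DMSO) on 2-cm2 gauze under Tegaderm to back skin for 48 h. Applied CFU confirmed next day; n = 5.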

[4] = system: clinical S. aureus strains expressing PSMα; experiment: Protection against clinical S. aureus strains expressing PSMα

S-Y-N-V-c(C-G-G-Y-F) [S. hominis C5 autoinducing peptide]
inhibition of S. aureus agr activity (in words) [1]: potently inhibited S. aureus agr activity in a dose-dependent manner
inhibition of S. aureus agr activity (in words) ([1]; listed as SYNVCGGYF): highly potent inhibitor of S. aureus agr activity
TEWL on murine skin (in words) [2]: inhibited TEWL
Klk6 expression on murine skin (in words) [3]: inhibited TEWL, Klk6
protection against clinical S. aureus strains (in words) [4]: protective against clinical S. aureus strains expressing PSMα
